Measurements as given in ChEMBL document CHEMBL4118063, “Design, synthesis and evaluation of aromatic heterocyclic derivatives as potent antifungal agents” (Eur J Med Chem, 2017).
Converted amounts (≈) assume the structure as drawn.

How the values were obtained:
Aspergillus fumigatus = experiment: Antifungal activity against Aspergillus fumigatus GIM 3.524 by broth microdilution method; assay type: functional
Procedure, shortened: (§1)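 Serial twofold-style dilution in growth medium per NCCLS broth microdilution guidelines. Compounds dissolved in DMSO before dilution. Fluconazole and itraconazole served as positive controls. MIC was read as the lowest concentration that prevents visible fungal growth.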

Candida albicans [1] = experiment: Antifungal activity against Candida albicans ATCC SC5314 by broth microdilution method; assay type: functional; procedure, shortened: as §1
Candida albicans [2] = experiment: Antifungal activity against Candida albicans CPCC 400523 by broth microdilution method; assay type: functional; procedure, shortened: as §1
Candida tropicalis = experiment: Antifungal activity against Candida tropicalis cgmcc 2.3739 by broth microdilution method; assay type: functional; procedure, shortened: as §1
Cryptococcus neoformans = experiment: Antifungal activity against Cryptococcus neoformans cgmcc 2.3161 by broth microdilution method; assay type: functional; procedure, shortened: as §1
Candida albicans [3] = experiment: Antifungal activity against fluconazole-resistant Candida albicans strain 100 by broth microdilution method; assay type: functional
Procedure, shortened: (§2)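 Broth serial dilution in 96-well plates per NCCLS guidelines; compounds dissolved in DMSO and serially diluted into growth medium; MIC taken as lowest concentration inhibiting visible fungal growth. Fluconazole-resistant clinical C. albicans isolates 100 and 103; fluconazole and itraconazole as positive controls.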

[4] = Metabolic stability in human plasma assessed as parent compound remaining at 60 mins; assay type: ADME, cell-free; settings: read-out: Stability
Candida albicans [5] = experiment: Antifungal activity against fluconazole-resistant Candida albicans strain 103 by broth microdilution method; assay type: functional; procedure, shortened: as §2
[6] = Metabolic stability in human plasma assessed as parent compound remaining at 120 mins; assay type: ADME, cell-free; settings: read-out: Stability

Row | Compound | MIC (Aspergillus fumigatus) | MIC (Candida albicans [1]) | MIC (Candida albicans [2]) | MIC (Candida tropicalis) | MIC (Cryptococcus neoformans) | MIC (Candida albicans [3]) | remaining at 1 h [4] | MIC (Candida albicans [5]) | remaining at 2 h [6]
1 | CC(C)OC(=O)[C@H](Cn1ccnc1)NC(=O)c1ccc(-c2ccccc2F)cc1 | > 16 µg/mL | 0.0625 µg/mL (≈ 0.158 µM) | 0.25 µg/mL (≈ 0.632 µM) | 0.0625 µg/mL (≈ 0.158 µM) | 1 µg/mL (≈ 2.53 µM) |  |  |  | 
2 | CC(C)COC(=O)[C@H](Cn1ccnc1)NC(=O)c1coc(-c2ccccc2)n1 | > 16 µg/mL | > 16 µg/mL | > 16 µg/mL | 4 µg/mL (≈ 10.5 µM) | > 16 µg/mL |  |  |  | 
3 | Cc1cc(C(=O)N[C@@H](Cn2ccnc2)C(=O)OCC(C)C)nn1-c1ccccc1 | > 16 µg/mL | > 16 µg/mL | > 16 µg/mL | 4 µg/mL (≈ 10.1 µM) | > 16 µg/mL |  |  |  | 
4 | CC(C)COC(=O)[C@H](Cn1ccnc1)NC(=O)c1cc(-c2ccccc2)on1 | 4 µg/mL (≈ 10.5 µM) | 0.0625 µg/mL (≈ 0.163 µM) | 1 µg/mL (≈ 2.61 µM) | 0.0312 µg/mL (≈ 0.0817 µM) | 0.25 µg/mL (≈ 0.654 µM) |  |  |  | 
5 | Cc1ccc(-c2cc(C(=O)N[C@@H](Cn3ccnc3)C(=O)OC(C)C)no2)cc1 | 8 µg/mL (≈ 20.9 µM) | 0.25 µg/mL (≈ 0.654 µM) | 0.5 µg/mL (≈ 1.31 µM) | 0.0312 µg/mL (≈ 0.0817 µM) | 2 µg/mL (≈ 5.23 µM) |  |  |  | 
6 | CC(C)COC(=O)[C@H](Cn1ccnc1)NC(=O)c1cc(-c2ccccc2F)on1 | 4 µg/mL (≈ 9.99 µM) | 0.0312 µg/mL (≈ 0.078 µM) | 0.125 µg/mL (≈ 0.312 µM) | 0.0312 µg/mL (≈ 0.078 µM) | 0.25 µg/mL (≈ 0.624 µM) | 0.125 µg/mL (≈ 0.312 µM) | 74.6% | 0.5 µg/mL (≈ 1.25 µM) | 61.4%
7 | CC(C)COC(=O)[C@H](Cn1ccnc1)NC(=O)c1cc(-c2ccc(F)cc2)on1 | 8 µg/mL (≈ 20 µM) | 0.5 µg/mL (≈ 1.25 µM) | 2 µg/mL (≈ 4.99 µM) | 0.0312 µg/mL (≈ 0.078 µM) | 0.5 µg/mL (≈ 1.25 µM) |  |  |  | 
8 | CC(C)OC(=O)[C@H](Cn1ccnc1)NC(=O)c1cc(-c2ccc(Br)cc2)on1 | > 16 µg/mL | 0.0625 µg/mL (≈ 0.14 µM) | 0.25 µg/mL (≈ 0.559 µM) | 0.0312 µg/mL (≈ 0.0699 µM) | 2 µg/mL (≈ 4.47 µM) |  |  |  | 
9 | Cc1nc(-c2ccccc2)sc1C(=O)N[C@@H](Cn1ccnc1)C(=O)OCC(C)C | > 16 µg/mL | 0.25 µg/mL (≈ 0.606 µM) | 1 µg/mL (≈ 2.42 µM) | 0.125 µg/mL (≈ 0.303 µM) | 8 µg/mL (≈ 19.4 µM) |  |  |  | 
10 | Cc1ccc(-c2cc(C(=O)N[C@@H](Cn3ccnc3)C(=O)OCC(C)C)no2)cc1 | 8 µg/mL (≈ 20.2 µM) | 0.125 µg/mL (≈ 0.315 µM) | 0.5 µg/mL (≈ 1.26 µM) | 0.0312 µg/mL (≈ 0.0788 µM) | 0.5 µg/mL (≈ 1.26 µM) |  |  |  | 
11 | CC(C)COC(=O)[C@H](Cn1ccnc1)NC(=O)c1ccc(-c2ccccc2)o1 | > 16 µg/mL | > 16 µg/mL | > 16 µg/mL | 4 µg/mL (≈ 10.5 µM) | > 16 µg/mL |  |  |  | 
12 | CC(C)OC(=O)[C@H](Cn1ccnc1)NC(=O)c1cc(-c2ccc(F)cc2)on1 | 8 µg/mL (≈ 20.7 µM) | 1 µg/mL (≈ 2.59 µM) | 2 µg/mL (≈ 5.18 µM) | 0.0312 µg/mL (≈ 0.0809 µM) | 2 µg/mL (≈ 5.18 µM) |  |  |  | 
13 | CC(C)COC(=O)[C@H](Cn1ccnc1)NC(=O)c1cc(-c2ccc(Br)cc2)on1 | > 16 µg/mL | 0.0312 µg/mL (≈ 0.0677 µM) | 0.125 µg/mL (≈ 0.271 µM) | 0.0312 µg/mL (≈ 0.0677 µM) | 2 µg/mL (≈ 4.34 µM) |  |  |  | 
14 | CC(C)COC(=O)[C@H](Cn1ccnc1)NC(=O)c1cnc(-c2ccccc2)nc1 | > 16 µg/mL | 0.25 µg/mL (≈ 0.635 µM) | 0.5 µg/mL (≈ 1.27 µM) | 0.125 µg/mL (≈ 0.318 µM) | 2 µg/mL (≈ 5.08 µM) |  |  |  | 
15 | CCC(C)n1ncn(-c2ccc(N3CCN(c4ccc(OCC5COC(Cn6cncn6)(c6ccc(Cl)cc6Cl)O5)cc4)CC3)cc2)c1=O (centres undefined) [ITRACONAZOLE] | 1 µg/mL (≈ 1.42 µM) | 0.0312 µg/mL (≈ 0.0443 µM) | 0.125 µg/mL (≈ 0.177 µM) | 0.0312 µg/mL (≈ 0.0443 µM) | 1 µg/mL (≈ 1.42 µM) |  |  |  | 

Continued, in another order:

Row | MIC (Aspergillus fumigatus) | MIC (Candida albicans [1]) | MIC (Candida albicans [2]) | MIC (Candida tropicalis) | MIC (Cryptococcus neoformans) | Compound | MIC (Candida albicans [3]) | remaining at 1 h [4] | MIC (Candida albicans [5]) | remaining at 2 h [6]
16 | > 16 µg/mL | 2 µg/mL (≈ 5.28 µM) | 4 µg/mL (≈ 10.6 µM) | 1 µg/mL (≈ 2.64 µM) | 16 µg/mL (≈ 42.3 µM) | CC(C)OC(=O)[C@H](Cn1ccnc1)NC(=O)c1ccc(-c2ccccc2)nc1 |  |  |  | 
17 | > 16 µg/mL | 2 µg/mL (≈ 5.02 µM) | 2 µg/mL (≈ 5.02 µM) | 0.25 µg/mL (≈ 0.627 µM) | 16 µg/mL (≈ 40.2 µM) | Cc1nc(-c2ccccc2)sc1C(=O)N[C@@H](Cn1ccnc1)C(=O)OC(C)C |  |  |  | 
18 | > 16 µg/mL | > 16 µg/mL | > 16 µg/mL | 0.125 µg/mL (≈ 0.314 µM) | 2 µg/mL (≈ 5.02 µM) | CC(C)COC(=O)[C@H](Cn1ccnc1)NC(=O)c1nc(-c2ccccc2)cs1 |  |  |  | 
19 | > 16 µg/mL | > 16 µg/mL | > 16 µg/mL | 8 µg/mL (≈ 21.7 µM) | > 16 µg/mL | CC(C)OC(=O)[C@H](Cn1ccnc1)NC(=O)c1coc(-c2ccccc2)n1 |  |  |  | 
20 | > 16 µg/mL | > 16 µg/mL | > 16 µg/mL | > 16 µg/mL | > 16 µg/mL | CC(C)OC(=O)[C@H](Cn1ccnc1)NC(=O)c1csc(-c2ccccc2)n1 |  |  |  | 
21 | 4 µg/mL (≈ 10.9 µM) | 0.25 µg/mL (≈ 0.679 µM) | 0.5 µg/mL (≈ 1.36 µM) | 0.0625 µg/mL (≈ 0.17 µM) | 0.5 µg/mL (≈ 1.36 µM) | CC(C)OC(=O)[C@H](Cn1ccnc1)NC(=O)c1cc(-c2ccccc2)on1 |  |  |  | 
22 | > 16 µg/mL | 2 µg/mL (≈ 5.03 µM) | 4 µg/mL (≈ 10.1 µM) | 0.125 µg/mL (≈ 0.314 µM) | > 16 µg/mL | CC(C)COC(=O)[C@H](Cn1ccnc1)NC(=O)c1ccc(-c2ccccc2)s1 |  |  |  | 
23 | > 16 µg/mL | 8 µg/mL (≈ 20.9 µM) | 8 µg/mL (≈ 20.9 µM) | 1 µg/mL (≈ 2.61 µM) | 16 µg/mL (≈ 41.7 µM) | CC(C)OC(=O)[C@H](Cn1ccnc1)NC(=O)c1ccc(-c2ccccc2)s1 |  |  |  | 
24 | > 16 µg/mL | > 16 µg/mL | > 16 µg/mL | > 16 µg/mL | > 16 µg/mL | CC(C)COC(=O)[C@H](Cn1ccnc1)NC(=O)c1csc(-c2ccccc2)n1 |  |  |  | 
25 | > 16 µg/mL | 0.25 µg/mL (≈ 0.659 µM) | 1 µg/mL (≈ 2.64 µM) | 0.0625 µg/mL (≈ 0.165 µM) | 8 µg/mL (≈ 21.1 µM) | CC(C)OC(=O)[C@H](Cn1ccnc1)NC(=O)c1cnc(-c2ccccc2)nc1 |  |  |  | 
26 | > 16 µg/mL | > 16 µg/mL | > 16 µg/mL | 8 µg/mL (≈ 21.8 µM) | > 16 µg/mL | CC(C)OC(=O)[C@H](Cn1ccnc1)NC(=O)c1ccc(-c2ccccc2)o1 |  |  |  | 
27 | > 16 µg/mL | > 16 µg/mL | > 16 µg/mL | 0.0625 µg/mL (≈ 0.163 µM) | 2 µg/mL (≈ 5.2 µM) | CC(C)OC(=O)[C@H](Cn1ccnc1)NC(=O)c1nc(-c2ccccc2)cs1 |  |  |  | 
28 | > 16 µg/mL | > 16 µg/mL | > 16 µg/mL | 4 µg/mL (≈ 10.5 µM) | > 16 µg/mL | Cc1cc(C(=O)N[C@@H](Cn2ccnc2)C(=O)OC(C)C)nn1-c1ccccc1 |  |  |  | 
